The results in this text go back to publication PMC6923801 (Journal of medicinal chemistry, 2019).

Common to all, as to type: cell-based
The target in one experiment is GPR65 (Homo sapiens, UniProt Q8IYL9). The experiment in a line: GloSensor cAMP assay at GPR65. As to conditions: proton concentration-response with increasing modulator. In a few lines:
(§1)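 HEK293T cells were transiently transfected with receptor and GloSensor cAMP plasmids, overnight (16–20 h). Cells were plated on poly-L-Lys in DMEM + 1% dFBS for 6–24 h, then loaded with 3.5 mM luciferin (HBSS, 20 mM TAPS, pH 8.40) for 1 h at 37 °C. Drug was applied in Ca/Mg-free HBSS pH buffers (MES 5.60–6.70, HEPES 6.80–8.20, TAPS 8.30–8.60) with 10 μM Ro 20-1724. Luminescence was read at 20–30 min.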
(In general: Changes in cAMP serve as a functional read-out for many G protein-coupled receptors.)

The target of the next experiment is GPR4 (Homo sapiens, UniProt P46093). As to the kind of experiment: GloSensor cAMP assay at GPR4. Particulars: proton concentration-response with increasing modulator. Summed up:
as §1

In a further experiment the target is human GPR68 (Homo sapiens, UniProt Q15743). As to the kind of experiment: GloSensor cAMP assay, proton-mediated Gs-cAMP production at human GPR68. Particulars: for Δ: difference of Log(αβ/KB) from that of 1. In a few lines:
as §1

For experiment [1], the system named is human GPCRome (318 GPCRs). The experiment in a line: PRESTO-Tango GPCRome off-target agonist screen. As to conditions: 1 μM. Summed up: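 HTLA cells were plated in DMEM + 2% dFBS overnight, then transfected overnight with receptor Tango constructs (15 ng/well) by in-plate PEI. Test compound was added without medium change and left overnight. Bright-Glo luminescence was read after 20 min at room temperature and expressed as fold of basal, using quadruplicate basal and sample wells. Controls were D2 with 100 nM quinpirole and untransfected cells.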

For another experiment, the target named is A2A receptors (Homo sapiens, UniProt P29274). The experiment in a line: Functional assay at A2A receptors.
Chain of A2A receptors (P29274 whole entry): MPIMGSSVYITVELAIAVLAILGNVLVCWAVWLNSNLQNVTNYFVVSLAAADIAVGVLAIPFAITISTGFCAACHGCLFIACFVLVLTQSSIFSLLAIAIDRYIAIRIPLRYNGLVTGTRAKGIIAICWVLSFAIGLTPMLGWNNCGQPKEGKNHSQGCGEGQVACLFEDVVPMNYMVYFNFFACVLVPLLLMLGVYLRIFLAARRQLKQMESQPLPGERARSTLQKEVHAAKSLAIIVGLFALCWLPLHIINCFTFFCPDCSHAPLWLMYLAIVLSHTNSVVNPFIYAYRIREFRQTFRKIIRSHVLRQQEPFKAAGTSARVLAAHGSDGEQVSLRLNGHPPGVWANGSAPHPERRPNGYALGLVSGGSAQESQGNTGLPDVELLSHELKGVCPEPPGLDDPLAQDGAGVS
The target of another experiment is mouse GPR68 (Mus musculus, UniProt Q8BFQ3). As to the kind of experiment: GloSensor cAMP assay at mouse GPR68. Summed up:
as §1

Chain of mouse GPR68 (Q8BFQ3 whole entry): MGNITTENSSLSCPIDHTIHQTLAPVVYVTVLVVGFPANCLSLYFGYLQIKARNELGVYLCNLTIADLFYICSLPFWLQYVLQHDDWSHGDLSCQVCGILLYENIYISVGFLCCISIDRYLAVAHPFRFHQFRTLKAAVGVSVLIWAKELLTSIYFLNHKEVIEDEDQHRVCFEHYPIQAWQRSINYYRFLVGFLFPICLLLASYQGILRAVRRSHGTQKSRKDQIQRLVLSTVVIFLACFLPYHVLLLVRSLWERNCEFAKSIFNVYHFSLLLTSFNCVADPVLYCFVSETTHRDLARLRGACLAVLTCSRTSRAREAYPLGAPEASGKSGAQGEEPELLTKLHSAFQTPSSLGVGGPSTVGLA
Chain of human GPR68 (Q15743 whole entry): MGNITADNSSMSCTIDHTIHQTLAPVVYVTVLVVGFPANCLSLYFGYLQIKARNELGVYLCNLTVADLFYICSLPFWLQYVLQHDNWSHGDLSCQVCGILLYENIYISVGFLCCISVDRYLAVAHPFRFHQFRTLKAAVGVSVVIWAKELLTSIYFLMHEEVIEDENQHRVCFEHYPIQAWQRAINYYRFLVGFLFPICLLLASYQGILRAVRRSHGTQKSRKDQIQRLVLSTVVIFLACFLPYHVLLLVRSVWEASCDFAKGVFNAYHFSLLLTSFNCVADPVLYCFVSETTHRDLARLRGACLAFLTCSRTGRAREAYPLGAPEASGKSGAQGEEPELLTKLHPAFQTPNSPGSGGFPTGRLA
Chain of GPR4 (P46093 whole entry): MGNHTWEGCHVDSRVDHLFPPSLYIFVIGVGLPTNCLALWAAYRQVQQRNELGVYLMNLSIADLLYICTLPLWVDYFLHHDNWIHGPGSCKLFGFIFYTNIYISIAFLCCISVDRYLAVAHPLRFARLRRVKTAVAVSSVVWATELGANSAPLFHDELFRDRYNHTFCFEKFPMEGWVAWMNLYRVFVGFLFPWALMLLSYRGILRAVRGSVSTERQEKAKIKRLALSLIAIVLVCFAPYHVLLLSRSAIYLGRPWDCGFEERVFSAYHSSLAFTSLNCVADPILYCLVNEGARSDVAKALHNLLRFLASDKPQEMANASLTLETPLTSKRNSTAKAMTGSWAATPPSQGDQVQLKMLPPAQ
Chain of GPR65 (Q8IYL9 whole entry): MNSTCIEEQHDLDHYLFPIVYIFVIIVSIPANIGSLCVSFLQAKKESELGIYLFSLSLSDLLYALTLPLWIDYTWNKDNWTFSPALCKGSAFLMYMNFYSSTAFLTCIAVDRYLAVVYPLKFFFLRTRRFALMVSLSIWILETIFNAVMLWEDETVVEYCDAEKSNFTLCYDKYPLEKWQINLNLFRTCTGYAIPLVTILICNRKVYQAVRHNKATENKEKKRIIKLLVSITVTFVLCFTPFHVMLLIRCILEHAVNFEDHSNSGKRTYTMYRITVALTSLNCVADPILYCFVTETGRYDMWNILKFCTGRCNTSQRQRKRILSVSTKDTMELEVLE

Consider `Nc1nc(NCc2ccccc2)nc(-c2cccc(CO)c2)n1` [Compound 20], for which the “PAM activity at GPR65” value at GPR65 is “do not show PAM activity”. Further, the “PAM activity at GPR4” value at GPR4 is reported as “do not show PAM activity”. Besides, the “Log (α)” value on human GPR68 (affinity cooperativity, human GPR68, HEK293T, Gs-cAMP, mean ± SEM) is “Inactive”. The “−Log (KB)” value at human GPR68 (allosteric binding affinity from functional assay, human GPR68, mean ± SEM) is on record as “Inactive”. Also, the “Log (αβ/KB)” value at human GPR68 (allosteric index, human GPR68, mean ± SEM) is on record as “Inactive”. Further, the Δ entry on human GPR68 (human GPR68) is “Inactive”. Moreover, the “Log (β)” value at human GPR68 (efficacy cooperativity, human GPR68, HEK293T, Gs-cAMP, mean ± SEM) was “Inactive”. In addition, the “PAM activity at GPR68” value at human GPR68 (inactive analogues) is “do not show PAM activity”.
Broadly, the EC50 is the concentration at which the effect is half-maximal. A low value points to an effect from little substance. Take `Nc1nc(NCc2ccc(Cl)cc2)nc(-c2ccccc2CO)n1` [Compound 46, (2-(4-Amino-6-((4-chlorobenzyl)amino)-1,3,5-triazin-2-yl)-phenyl)methanol]: the “off-target agonist activity at human GPCRome” value in experiment [1] is reported as “no agonist activity”. For the same compound, at A2A receptors, the concentration giving a half-maximal response (EC50) is 1.7 µM and the “agonist activity at A2A receptors” value was “no agonist activity”. The compound also had a Kb on mouse GPR68 of 50.1 µM. For the same compound, the Δ on mouse GPR68 (difference of Log(αβ/KB) at mouse GPR68 from the corresponding values at human GPR68) was −0.43. Further, the “PAM activity at GPR65” value at GPR65 is listed as “no effect or weak activity only at high concentrations”. Moreover, the “PAM activity at GPR4” value on GPR4 was “no effect or weak activity only at high concentrations”. The same compound had a Kb at human GPR68 of 6.03 µM. Moreover, at human GPR68 (human GPR68), the Δ is on record as 0.80 and the “fold increased allosteric activity (log(αβ/KB)) compared to 1” value came to 6 fold.
With `COc1ccccc1CNc1nc(N)nc(-c2ccccc2CO)n1` [Compound 53, (2-(4-Amino-6-((2-methoxybenzyl)amino)-1,3,5-triazin-2-yl)-phenyl)methanol], at human GPR68, the Kb was 102 µM. The Δ at human GPR68 (human GPR68) is reported as −0.28.
The compound `COc1cccc(CNc2nc(N)nc(-c3ccccc3CO)n2)c1` [Compound 54, (2-(4-Amino-6-((3-methoxybenzyl)amino)-1,3,5-triazin-2-yl)-phenyl)methanol] gave a Kb at human GPR68 of 77.6 µM. Also, the Δ at human GPR68 (human GPR68) was −0.09.
On human GPR68, `COc1ccc(CNc2nc(N)nc(-c3ccccc3CO)n2)cc1` [Compound 55] gave a Kb of 457 µM. Also, the Δ at human GPR68 (human GPR68) is recorded as −0.70.
The matching figures for `CCOc1ccc(CNc2nc(N)nc(-c3ccccc3CO)n2)cc1` [Compound 56, (2-(4-Amino-6-((4-ethoxybenzyl)amino)-1,3,5-triazin-2-yl)-phenyl)methanol]: 17 µM and 0.26.
For `CC(C)Oc1ccc(CNc2nc(N)nc(-c3ccccc3CO)n2)cc1` [Compound 57, (2-(4-Amino-6-((4-isopropoxybenzyl)amino)-1,3,5-triazin-2-yl)-phenyl)methanol], the Kb on human GPR68 is 10.2 µM. Besides, on human GPR68 (human GPR68), the Δ was 0.38.
Compound `Nc1nc(NCc2ccc(OC3CC3)cc2)nc(-c2ccccc2CO)n1` [Compound 58, (2-(4-Amino-6-((4-cyclopropoxybenzyl)amino)-1,3,5-triazin-2-yl)phenyl)methanol] had a Kb at human GPR68 of 8.51 µM. This compound registered a Δ on human GPR68 (human GPR68) of 0.46.
The corresponding values for `Nc1nc(NCc2ccc(Oc3ccccc3)cc2)nc(-c2ccccc2CO)n1` [Compound 59, (2-(4-Amino-6-((4-phenoxybenzyl)amino)-1,3,5-triazin-2-yl)-phenyl)methanol] are 6.46 µM and 0.83.
`Nc1nc(Nc2ccccc2)nc(-c2ccccc2CO)n1` [Compound 60, (2-(4-Amino-6-(phenylamino)-1,3,5-triazin-2-yl)phenyl)-methanol]: on human GPR68, the Kb is 120 µM. Moreover, the Δ on human GPR68 (human GPR68) is given as −0.27.
The matching figures for `Nc1nc(NCCc2ccccc2)nc(-c2ccccc2CO)n1` [Compound 61]: 31.6 µM and 0.31.
As to `Nc1nc(NCCCc2ccccc2)nc(-c2ccccc2CO)n1` [Compound 62], the Kb on human GPR68 is 6.03 µM. The Δ on human GPR68 (human GPR68) was 0.80.
For `Nc1nc(NCCCCc2ccccc2)nc(-c2ccccc2CO)n1` [Compound 63], the Kb is 12.3 µM at mouse GPR68 and 3.02 µM on human GPR68. For the same compound, the Δ at human GPR68 (human GPR68) came out at 1.04.
In the case of `Nc1nc(NCCc2ccc(Oc3ccccc3)cc2)nc(-c2ccccc2CO)n1` [Compound 64, (2-(4-Amino-6-((4-phenoxyphenethyl)amino)-1,3,5-triazin-2-yl)-phenyl)methanol], the Kb on human GPR68 was 10 µM. At human GPR68 (human GPR68), this compound came in with a Δ of 0.59.
In turn, `Nc1nc(NCCCc2ccc(Oc3ccccc3)cc2)nc(-c2ccccc2CO)n1` [Compound 65, (2-(4-Amino-6-((3-(4-phenoxyphenyl)propyl)amino)-1,3,5-triazin-2-yl)phenyl)methanol] gave a Kb on human GPR68 of 21.4 µM. The compound also returned a Δ on human GPR68 (human GPR68) of 0.53.
The matching figures for `Nc1nc(NCCCCc2ccc(Oc3ccccc3)cc2)nc(-c2ccccc2CO)n1` [Compound 66, (2-(4-Amino-6-((4-(4-phenoxyphenyl)butyl)amino)-1,3,5-triazin-2-yl)phenyl)methanol]: 15.5 µM and 0.62.
As for `Nc1nc(NCc2ccccc2F)nc(-c2c(F)cccc2CO)n1` [Compound 67, (2-(4-Amino-6-((2-fluorobenzyl)amino)-1,3,5-triazin-2-yl)-3-fluorophenyl)methanol], the Kb at human GPR68 was 60.3 µM.
Compound `Nc1nc(NCc2ccc(F)cc2)nc(-c2c(F)cccc2CO)n1` [Compound 68, (2-(4-Amino-6-((4-fluorobenzyl)amino)-1,3,5-triazin-2-yl)-3-fluorophenyl)methanol] gave a Kb on human GPR68 of 35.5 µM. Further, the Δ on human GPR68 (human GPR68) was determined as 0.24.
The matching figures for `Cc1cccc(CNc2nc(N)nc(-c3c(F)cccc3CO)n2)c1` [Compound 69, (2-(4-Amino-6-((3-methylbenzyl)amino)-1,3,5-triazin-2-yl)-3-fluorophenyl)methanol]: 36.3 µM and 0.11.
`COc1ccccc1CNc1nc(N)nc(-c2c(F)cccc2CO)n1` [Compound 70, (2-(4-Amino-6-((2-methoxybenzyl)amino)-1,3,5-triazin-2-yl)-3-fluorophenyl)methanol] showed a Kb at human GPR68 of 77.6 µM. Moreover, the Δ at human GPR68 (human GPR68) is listed as −0.19.
The matching figures for `Nc1nc(NCCc2ccccc2)nc(-c2c(F)cccc2CO)n1` [Compound 72, (2-(4-Amino-6-(phenethylamino)-1,3,5-triazin-2-yl)-3-fluorophenyl)methanol]: 9.12 µM and 0.82.
Turning to `Nc1nc(NCCCc2ccccc2)nc(-c2c(F)cccc2CO)n1` [Compound 73, (2-(4-Amino-6-((3-phenylpropyl)amino)-1,3,5-triazin-2-yl)-3-fluorophenyl)methanol], the Kb on human GPR68 is 33.9 µM. On human GPR68 (human GPR68), this compound displayed a Δ of 0.36.
In the case of `Nc1nc(NCCCCc2ccccc2)nc(-c2c(F)cccc2CO)n1` [Compound 74, (2-(4-Amino-6-((4-phenylbutyl)amino)-1,3,5-triazin-2-yl)-3-fluorophenyl)methanol], at human GPR68, the Kb was 91.2 µM. The Δ on human GPR68 (human GPR68) is given as 0.03.
The matching figures for `Nc1nc(NCCc2ccc(Oc3ccccc3)cc2)nc(-c2c(F)cccc2CO)n1` [Compound 75, (2-(4-Amino-6-((4-phenoxyphenethyl)amino)-1,3,5-triazin-2-yl)-3-fluorophenyl)methanol]: 8.91 µM and 0.82.
Consider `Nc1nc(NCCCc2ccc(Oc3ccccc3)cc2)nc(-c2c(F)cccc2CO)n1` [Compound 76, (2-(4-Amino-6-((3-(4-phenoxyphenyl)propyl)amino)-1,3,5-triazin-2-yl)-3-fluorophenyl)methanol], for which the Kb on human GPR68 was 11.5 µM. The compound further registered a Δ at human GPR68 (human GPR68) of 0.81.
At human GPR68, `Nc1nc(NCCCCc2ccccc2)nc(-c2cc(Cl)ccc2CO)n1` [Compound 79, (2-(4-Amino-6-((4-phenylbutyl)amino)-1,3,5-triazin-2-yl)-4-chlorophenyl)methanol] had a Kb of 10.5 µM. The compound further returned a Δ at human GPR68 (human GPR68) of 0.83.
On human GPR68, `Nc1nc(NCc2ccc(Oc3ccccc3)cc2)nc(-c2cc(Cl)ccc2CO)n1` [Compound 80, (2-(4-Amino-6-((4-phenoxybenzyl)amino)-1,3,5-triazin-2-yl)-4-chlorophenyl)methanol] showed a Kb of 20 µM. The compound further displayed a Δ on human GPR68 (human GPR68) of 0.47.
For the compound `Nc1nc(NCCc2ccc(Oc3ccccc3)cc2)nc(-c2cc(Cl)ccc2CO)n1` [Compound 81, (2-(4-Amino-6-((4-phenoxyphenethyl)amino)-1,3,5-triazin-2-yl)-4-chlorophenyl)methanol], on human GPR68, the Kb was 25.7 µM. The compound further came in with a Δ at human GPR68 (human GPR68) of 0.56.
